Measurements published in ChEMBL document CHEMBL1151854, “Dendrimers ended by non-symmetrical azadiphosphonate groups: synthesis and immunological properties” (Bioorg Med Chem Lett, 2009).
Active and inactive are the calls of the source.

Legend:
[1] = Solubility in water; format: physicochemical; conditions: buffer
PBMC [2] = assay: Activation of human PBMC assessed as down-regulation of HLA-DR expression at 20 uM after 4 days by flow cytometry; format: functional, cell-based
Method in brief: (§1)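 Fresh blood from healthy adult donors; PBMC isolated on Ficoll-Paque gradient (800 g, 30 min, room temperature), washed twice and cultured at 1.5 million cells/mL in RPMI 1640 with penicillin/streptomycin, 1 mM pyruvate and 10% heat-inactivated FCS. Sterile-filtered dendrimer was added at the final concentration. Monocytes were gated by morphology. The readout was HLA-DR (FITC) or CD14 (PE-Pc5) staining, given as the mfi ratio versus isotype control. Three donors were tested.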

PBMC [3] = assay: Activation of human PBMC assessed as down-regulation of HLA-DR expression at 2 uM after 4 days by flow cytometry; format: functional, cell-based; method in brief: as §1
PBMC [4] = assay: Activation of human PBMC assessed as down-regulation of CD14 expression by flow cytometry; format: functional, cell-based; method in brief: as §1
PBMC [5] = assay: Cytotoxicity against long-lasting cultures of human PBMC; format: cell-based
PBMC [6] = assay: Activation of human PBMC assessed as down-regulation of CD14 expression at 2 uM after 4 days by flow cytometry; format: functional, cell-based; method in brief: as §1
PBMC [7] = assay: Activation of human PBMC assessed as occurrence of bigger and granular monocytes by flow cytometry; format: functional, cell-based
Method in brief: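 Donor PBMC were prepared on Ficoll-Paque and cultured in complete RPMI 1640 (10% heat-inactivated FCS, 1.5 million cells/mL) with sterile-filtered dendrimer at the final concentration. By flow cytometry (LSR-II), monocytes were selected on scatter morphology, and the read-out was an increase in cell size and granularity.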

PBMC [8] = assay: Activation of human PBMC assessed as down-regulation of CD14 expression at 20 uM after 4 days by flow cytometry; format: functional, cell-based; method in brief: as §1
PBMC [9] = assay: Activation of human PBMC assessed as down-regulation of HLA-DR expression by flow cytometry; format: functional, cell-based; method in brief: as §1
PBMC [10] = assay: Activation of human PBMC assessed as down-regulation of CD14 expression after 4 days by flow cytometry; format: functional, cell-based; method in brief: as §1
PBMC [11] = assay: Activation of human PBMC assessed as down-regulation of HLA-DR expression after 4 days by flow cytometry; format: functional, cell-based; method in brief: as §1

CCCCN(CP(=O)([O-])O)C(c1ccc(OP(=S)(Oc2ccc(C(N(CCCC)CP(=O)([O-])O)P(=O)([O-])O)cc2)N(C)/N=C/c2ccc(OP3(Oc4ccc(/C=N/N(C)P(=S)(Oc5ccc(C(N(CCCC)CP(=O)([O-])O)P(=O)([O-])O)cc5)Oc5ccc(C(N(CCCC)CP(=O)([O-])O)P(=O)([O-])O)cc5)cc4)=NP(Oc4ccc(/C=N/N(C)P(=S)(Oc5ccc(C(N(CCCC)CP(=O)([O-])O)P(=O)([O-])O)cc5)Oc5ccc(C(N(CCCC)CP(=O)([O-])O)P(=O)([O-])O)cc5)cc4)(Oc4ccc(/C=N/N(C)P(=S)(Oc5ccc(C(N(CCCC)CP(=O)([O-])O)P(=O)([O-])O)cc5)Oc5ccc(C(N(CCCC)CP(=O)([O-])O)P(=O)([O-])O)cc5)cc4)=NP(Oc4ccc(/C=N/N(C)P(=S)(Oc5ccc(C(N(CCCC)CP(=O)([O-])O)P(=O)([O-])O)cc5)Oc5ccc(C(N(CCCC)CP(=O)([O-])O)P(=O)([O-])O)cc5)cc4)(Oc4ccc(/C=N/N(C)P(=S)(Oc5ccc(C(N(CCCC)CP(=O)([O-])O)P(=O)([O-])O)cc5)Oc5ccc(C(N(CCCC)CP(=O)([O-])O)P(=O)([O-])O)cc5)cc4)=N3)cc2)cc1)P(=O)([O-])O.[Na+].[Na+].[Na+].[Na+].[Na+].[Na+].[Na+].[Na+].[Na+].[Na+].[Na+].[Na+].[Na+].[Na+].[Na+].[Na+].[Na+].[Na+].[Na+].[Na+].[Na+].[Na+].[Na+].[Na+] (stereo not drawn)
active: Activity (PBMC [2]) | Activity (PBMC [3]) | Activity (PBMC [4]) | Activity (PBMC [6]) | Activity (PBMC [7]) | Activity (PBMC [8]) | Activity (PBMC [9])
Toxic: Activity (PBMC [5])
Soluble: solubility [1]

CN(CP(=O)(O)O)C(c1ccc(OP(=S)(Oc2ccc(C(N(C)CP(=O)(O)O)P(=O)(O)O)cc2)N(C)/N=C/c2ccc(OP3(Oc4ccc(/C=N/N(C)P(=S)(Oc5ccc(C(N(C)CP(=O)(O)O)P(=O)(O)O)cc5)Oc5ccc(C(N(C)CP(=O)(O)O)P(=O)(O)O)cc5)cc4)=NP(Oc4ccc(/C=N/N(C)P(=S)(Oc5ccc(C(N(C)CP(=O)(O)O)P(=O)(O)O)cc5)Oc5ccc(C(N(C)CP(=O)(O)O)P(=O)(O)O)cc5)cc4)(Oc4ccc(/C=N/N(C)P(=S)(Oc5ccc(C(N(C)CP(=O)(O)O)P(=O)(O)O)cc5)Oc5ccc(C(N(C)CP(=O)(O)O)P(=O)(O)O)cc5)cc4)=NP(Oc4ccc(/C=N/N(C)P(=S)(Oc5ccc(C(N(C)CP(=O)(O)O)P(=O)(O)O)cc5)Oc5ccc(C(N(C)CP(=O)(O)O)P(=O)(O)O)cc5)cc4)(Oc4ccc(/C=N/N(C)P(=S)(Oc5ccc(C(N(C)CP(=O)(O)O)P(=O)(O)O)cc5)Oc5ccc(C(N(C)CP(=O)(O)O)P(=O)(O)O)cc5)cc4)=N3)cc2)cc1)P(=O)(O)O (stereo not drawn)
active: Activity (PBMC [2]) | Activity (PBMC [3]) | Activity (PBMC [6]) | Activity (PBMC [8])

C=CCN(CP(=O)([O-])O)C(c1ccc(OP(=S)(Oc2ccc(C(N(CC=C)CP(=O)([O-])O)P(=O)([O-])O)cc2)N(C)/N=C/c2ccc(OP3(Oc4ccc(/C=N/N(C)P(=S)(Oc5ccc(C(N(CC=C)CP(=O)([O-])O)P(=O)([O-])O)cc5)Oc5ccc(C(N(CC=C)CP(=O)([O-])O)P(=O)([O-])O)cc5)cc4)=NP(Oc4ccc(/C=N/N(C)P(=S)(Oc5ccc(C(N(CC=C)CP(=O)([O-])O)P(=O)([O-])O)cc5)Oc5ccc(C(N(CC=C)CP(=O)([O-])O)P(=O)([O-])O)cc5)cc4)(Oc4ccc(/C=N/N(C)P(=S)(Oc5ccc(C(N(CC=C)CP(=O)([O-])O)P(=O)([O-])O)cc5)Oc5ccc(C(N(CC=C)CP(=O)([O-])O)P(=O)([O-])O)cc5)cc4)=NP(Oc4ccc(/C=N/N(C)P(=S)(Oc5ccc(C(N(CC=C)CP(=O)([O-])O)P(=O)([O-])O)cc5)Oc5ccc(C(N(CC=C)CP(=O)([O-])O)P(=O)([O-])O)cc5)cc4)(Oc4ccc(/C=N/N(C)P(=S)(Oc5ccc(C(N(CC=C)CP(=O)([O-])O)P(=O)([O-])O)cc5)Oc5ccc(C(N(CC=C)CP(=O)([O-])O)P(=O)([O-])O)cc5)cc4)=N3)cc2)cc1)P(=O)([O-])O.[Na+].[Na+].[Na+].[Na+].[Na+].[Na+].[Na+].[Na+].[Na+].[Na+].[Na+].[Na+].[Na+].[Na+].[Na+].[Na+].[Na+].[Na+].[Na+].[Na+].[Na+].[Na+].[Na+].[Na+] (stereo not drawn)
active: Activity (PBMC [10]) Dose-dependent effect | Activity (PBMC [2]) | Activity (PBMC [3]) | Activity (PBMC [11]) Dose-dependent effect | Activity (PBMC [4]) | Activity (PBMC [6]) | Activity (PBMC [7]) | Activity (PBMC [8]) | Activity (PBMC [9])
Soluble: solubility [1]
